From ChEMBL document CHEMBL3102846 (Eur J Med Chem, 2014)
Calls of active or inactive are those of the source. The rule behind the calls is not given here.

How the values were obtained:
[1] = Inhibition of Wnt3A/beta-catenin signaling in HEK293 cells at 1 uM after 24 hrs by firefly/renilla dual luciferase reporter gene assay relative to vehicle-treated control; format: cell-based; set-up: scale not given: the % may be the effect or the level left; conditions: Homo sapiens
Procedure, shortened: (§1)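 HEK293T cells were co-transfected with TOPglow (or FOPglow) plus pCMV Renilla. At 20 h they were reseeded at 18×10^3/well and treated for 24 h with Wnt-3A conditioned medium (from L-Wnt-3A cells) plus analogs (0.01–20 µM; DMSO ≤0.1%). Firefly/Renilla dual-luciferase ratios were expressed as % of DMSO under Wnt-3A. EC50 was taken from sigmoidal concentration–response fits; three independent experiments.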

[2] = system: U2OS; test: Antiinvasive activity in human U2OS cells at 5 uM after 24 hrs by matrigel assay; format: functional
Procedure, shortened: (§2)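 U2OS osteosarcoma cells were pretreated with analogs for 24 h, and viability was confirmed by trypan blue. Cells were then seeded at 1.5×10^5 in serum-free medium onto inserts precoated with 30 µg Matrigel (8 µm pore), with McCoy's 5A plus 15% FBS below as chemoattractant. After 48 h of invasion, cells were fixed in 70% ethanol, stained with 0.2% crystal violet, and counted in ten random fields at 200×. Values are % of DMSO control; n=3.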

[3] = system: U2OS; test: Antiinvasive activity in human U2OS cells at 1 uM after 24 hrs by matrigel assay; format: functional; procedure, shortened: as §2
[4] = Inhibition of Wnt3A/beta-catenin signaling-mediated Tcf4 transcriptional activity in human U2OS cells at 1 uM after 24 hrs by FOPglow reporter gene assay; format: cell-based
Procedure, shortened: (§3)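 U2OS cells (1.0×10^5/well, 90–95% confluent) were co-transfected with TOPglow or FOPglow (0.3 µg) plus pCMV Renilla. At 20 h they were treated for 24 h with Wnt-3A conditioned medium and analogs. Firefly luciferase was normalized to Renilla and expressed as % of DMSO-treated samples; mean ± S.E.M of three independent experiments.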

[5] = Inhibition of Wnt3A/beta-catenin signaling in HEK293 cells at 20 uM after 24 hrs by firefly/renilla dual luciferase reporter gene assay relative to vehicle-treated control; format: cell-based; set-up: scale not given: the % may be the effect or the level left; conditions: Homo sapiens; procedure, shortened: as §1
[6] = Inhibition of Wnt3A/beta-catenin signaling-mediated Tcf4 transcriptional activity in human HEK293T cells at dual luciferase reporter gene assay EC50 after 24 hrs by FOPglow reporter gene assay; set-up: scale not given: the % may be the effect or the level left
[7] = system: U2OS; test: Downregulation of MMP9 protein expression in human U2OS cells at 1 to 5 uM after 24 hrs by Western blot analysis; format: functional, cell-based
Procedure, shortened: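 U2OS cells were exposed to analogs or DMSO vehicle for 24 h, then total protein was collected and MMP-9 immunoblotted. Blots were repeated at least in triplicate.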

[8] = Inhibition of Wnt3A/beta-catenin signaling in HEK293 cells after 24 hrs by firefly/renilla dual luciferase reporter gene assay; format: cell-based; conditions: Homo sapiens, HEK293, 24 h; procedure, shortened: as §1
[9] = Inhibition of Wnt3A/beta-catenin signaling in HEK293 cells at 10 uM after 24 hrs by firefly/renilla dual luciferase reporter gene assay relative to vehicle-treated control; format: cell-based; set-up: scale not given: the % may be the effect or the level left; conditions: Homo sapiens; procedure, shortened: as §1
[10] = Inhibition of Wnt3A/beta-catenin signaling in human U2OS cells assessed as effect on cytoplasmic beta-catenin level at 5 uM after 24 hrs by Western blot analysis; format: cell-based
Procedure, shortened: (§4)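 U2OS cells were pretreated with analogs for 24 h, and cytoplasmic and nuclear fractions were prepared for β-catenin immunoblotting. α-Tubulin (cytoplasmic) and lamin A/C (nuclear) were loading references. Bands were quantified by densitometry and expressed as % of DMSO-treated cells, with at least triplicate experiments.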

[11] = Inhibition of Wnt3A/beta-catenin signaling in HEK293 cells at 5 uM after 24 hrs by firefly/renilla dual luciferase reporter gene assay relative to vehicle-treated control; format: cell-based; set-up: scale not given: the % may be the effect or the level left; conditions: Homo sapiens; procedure, shortened: as §1
[12] = Inhibition of Wnt3A/beta-catenin signaling in HEK293 cells after 24 hrs by firefly/renilla dual luciferase reporter gene assay relative to curcumin; format: cell-based; conditions: Homo sapiens
Procedure, shortened: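 EC50s came from the HEK293T TOPglow/Renilla dual-luciferase assay with Wnt-3A conditioned medium and 24 h compound exposure (0.01–20 µM), using sigmoidal fits; three independent experiments.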

[13] = Inhibition of Wnt3A/beta-catenin signaling in human U2OS cells assessed as reduction in nuclear beta-catenin accumulation at 5 uM after 24 hrs by Western blot analysis; format: cell-based; procedure, shortened: as §4
[14] = system: HEK293T (human); test: Cytotoxicity against human HEK293T cells at dual luciferase reporter gene assay EC50 after 24 hrs by MTS assay
[15] = Inhibition of Wnt3A/beta-catenin signaling-mediated Tcf4 transcriptional activity in human U2OS cells at 10 uM after 24 hrs by FOPglow reporter gene assay; format: cell-based; procedure, shortened: as §3
[16] = Inhibition of Wnt3A/beta-catenin signaling-mediated Tcf4 transcriptional activity in human U2OS cells at 20 uM after 24 hrs by FOPglow reporter gene assay; format: cell-based; procedure, shortened: as §3
[17] = Inhibition of Wnt3A/beta-catenin signaling-mediated Tcf4 transcriptional activity in human U2OS cells at 5 uM after 24 hrs by FOPglow reporter gene assay; format: cell-based; procedure, shortened: as §3

Compound	activity [1]	Activity [2]	Activity [3]	inhibition [4]	activity [5]	activity [6]	activity [7]	EC50 [8]	activity [9]	inhibition [10]	activity [11]	fold change (FC) [12]	inhibition [13]	Activity [14]	inhibition [15]	inhibition [16]	inhibition [17]
COc1ccc(/C=C2\CCC/C(=C\c3ccc(OC)c(O)c3)C2=O)cc1O	37.3%	81.6%	34.8%	25.7%	21.4%	93.8%	Active	0.3 µM	24.7%	inactive	27.7%	59.7	Active	91.6%	–	–	–
O=C(/C=C/c1ccc(O)cc1)/C=C/c1ccc(O)cc1	62.3%	76.2%	34.8%	25.7%	37.8%	100%	Active	3.2 µM	52%	inactive	51.3%	6.5	Active	–	–	–	–
O=C1/C(=C/c2ccc(O)cc2)CC/C1=C\c1ccc(O)cc1	34.3%	72.8%	34.8%	25.7%	8%	101%	Active	0.4 µM	19.6%	inactive	28.3%	50.5	Active	81.4%	–	–	–
COc1cc(/C=C/C(=O)CC(=O)/C=C/c2ccc(O)c(OC)c2)ccc1O [CURCUMIN]	99.4%	29%	–	–	62.8%	89.3%	–	20.7 µM	82.5%	–	98.2%	–	–	–	27.1%	59.4%	–
COc1ccc(/C=C/C(=O)/C=C/c2ccc(OC)c(O)c2)cc1O	82.5%	–	–	–	–	105%	–	1.8 µM	34.4%	inactive	38.8%	11.2	inactive	86.6%	–	–	49.4%
